In ChEMBL document CHEMBL1122813, “Synthesis and antibacterial activity of 2-[(methoxycarbonyl)methylene]cephalosporins” (1984) one finds MIC data, which are given here for 8 compounds.

For assay [1], the system named is Klebsiella pneumoniae. Nature of the assay: In vitro antibacterial activity against Klebsiella pneumoniae strain 20468. In kind it is functional. An outline of the steps:
(§1)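 MIC by serial twofold dilution of compound in Mueller-Hinton agar. The agar surface or broth was inoculated with a suitably diluted 18-24-h broth culture, then incubated at 37 °C for 17 h. MIC was read as the lowest concentration inhibiting visible growth.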

A further assay concerns Serratia marcescens. Kind of assay: In vitro antibacterial activity against Serratia marcescens strain 20019. Type of assay: functional. An outline of the steps:
as §1

The next assay has as its system Streptococcus pneumoniae. Kind of assay: In vitro antibacterial activity against Streptococcus pneumoniae strain 9585. Type of assay: functional. An outline of the steps:
as §1

In assay [2] the test system is Enterobacter cloacae. Kind of assay: In vitro antibacterial activity against Enterobacter cloacae strain 9659. Type of assay: functional. The gist of the method:
as §1

The test system of assay [3] is Staphylococcus aureus. Kind of assay: In vitro antibacterial activity against Staphylococcus aureus strain 9537 + 50% serum. Type of assay: functional. An outline of the steps:
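Serial twofold dilution MIC with 50% human serum present. Mueller-Hinton agar or broth was inoculated with a suitably diluted 18-24-h broth culture and incubated at 37 °C for 17 h. The endpoint was the lowest concentration that stopped visible growth.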

For assay [4], the system named is Klebsiella pneumoniae. Kind of assay: In vitro antibacterial activity against Klebsiella pneumoniae strain 15130. Type of assay: functional. The gist of the method: as §1
Assay [5] relates to Proteus mirabilis. Nature of the assay: In vitro antibacterial activity against Proteus mirabilis strain 9900. In kind it is functional. An outline of the steps:
as §1

The next assay has as its system Streptococcus pyogenes. Nature of the assay: In vitro antibacterial activity against Streptococcus pyogenes strain 9604. Type of assay: functional. The gist of the method: as §1
In assay [6] the test system is Escherichia coli. Kind of assay: In vitro antibacterial activity against Escherichia coli strain 20341. Type of assay: functional. An outline of the steps: as §1
Assay [7] concerns Providencia rettgeri. Kind of assay: In vitro antibacterial activity against Providencia rettgeri strain 21203. Type of assay: functional. The gist of the method:
as §1

Assay [8] relates to Escherichia coli. Kind of assay: In vitro antibacterial activity against Escherichia coli strain 15119. In kind it is functional. The gist of the method:
as §1

A further assay relates to Enterococcus faecalis. Nature of the assay: In vitro antibacterial activity against Streptococcus faecalis strain 20688. Type of assay: functional. The gist of the method: as §1
Assay [9] deals with Enterobacter cloacae. Kind of assay: In vitro antibacterial activity against Enterobacter cloacae strain 9656. In kind it is functional. An outline of the steps: as §1
For assay [10], the system named is Staphylococcus aureus. Nature of the assay: In vitro antibacterial activity against Staphylococcus aureus strain 9537. Type of assay: functional. The gist of the method:
(§2)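 MIC by serial twofold dilution in Mueller-Hinton agar. Agar surface or broth inoculated with a suitably diluted 18-24-h broth culture. Plates and broth tubes incubated at 37 °C for 17 h. MIC taken as the lowest concentration that inhibited visible growth.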

Another assay deals with Morganella morganii. Kind of assay: In vitro antibacterial activity against Morganella morganii strain 15153. In kind it is functional. The gist of the method:
as §1

For assay [11], the system named is Staphylococcus aureus. Kind of assay: In vitro antibacterial activity against Staphylococcus aureus strain 9606 (Penicillin resistant). In kind it is functional. An outline of the steps:
as §2

The subject of assay [12] is Proteus mirabilis. Nature of the assay: In vitro antibacterial activity against Proteus mirabilis strain 9716. Type of assay: functional. The gist of the method:
as §1

In assay [13] the test system is Providencia rettgeri. Kind of assay: In vitro antibacterial activity against Providencia rettgeri strain 21203.

Molecules are shown by their SMILES. Values after ≈ are worked out from the molar mass of the structure shown.

Broadly, the MIC is the lowest concentration that inhibits growth of the organism. For `COC(=O)/C=C1\SC2C(NC(=O)C(N)c3ccccc3)C(=O)N2C(C(=O)O)=C1C.O=C(O)C(F)(F)F` (stereo unspecified), the MIC is more than 125 µg/mL in the assay with Klebsiella pneumoniae [1]; more than 125 µg/mL against Serratia marcescens; 0.13 µg/mL in the assay with Streptococcus pneumoniae; more than 125 µg/mL against Enterobacter cloacae [2]; 32 µg/mL in the assay on Staphylococcus aureus [3]; more than 125 µg/mL against Klebsiella pneumoniae [4]. Besides, the MIC was more than 125 µg/mL in the assay on Proteus mirabilis [5]; 0.025 µg/mL against Streptococcus pyogenes; more than 125 µg/mL with Escherichia coli [6]; more than 125 µg/mL in the assay with Providencia rettgeri [7]; more than 125 µg/mL in the assay on Escherichia coli [8]; 63 µg/mL with Enterococcus faecalis. The MIC against Enterobacter cloacae [9] was more than 125 µg/mL; against Staphylococcus aureus [10], 1 µg/mL; against Morganella morganii, more than 125 µg/mL; in the assay on Staphylococcus aureus [11] it was more than 125 µg/mL; against Proteus mirabilis [12] it was more than 125 µg/mL.
`COC(=O)/C=C1/SC2C(NC(=O)Cc3cccs3)C(=O)N2C(C(=O)O)=C1C` (stereo unspecified): the MIC in the assay on Klebsiella pneumoniae [1] is more than 125 µg/mL; in the assay with Serratia marcescens, 4 µg/mL (≈ 9.79 µM); against Streptococcus pneumoniae, 0.5 µg/mL (≈ 1.22 µM); against Enterobacter cloacae [2], more than 125 µg/mL; with Staphylococcus aureus [3], 63 µg/mL; against Klebsiella pneumoniae [4], more than 125 µg/mL. Besides, the minimum inhibitory concentration (MIC) against Proteus mirabilis [5] amounted to 32 µg/mL (≈ 78.3 µM); against Streptococcus pyogenes, 2 µg/mL (≈ 4.9 µM); against Escherichia coli [6] it was 125 µg/mL (≈ 306 µM); with Providencia rettgeri [7], 4 µg/mL (≈ 9.79 µM); in the assay with Escherichia coli [8] it was 125 µg/mL (≈ 306 µM); with Enterococcus faecalis, 8 µg/mL (≈ 19.6 µM). For the same compound, the MIC was more than 125 µg/mL against Enterobacter cloacae [9]; 0.06 µg/mL (≈ 0.147 µM) against Staphylococcus aureus [10]; 16 µg/mL (≈ 39.2 µM) in the assay with Morganella morganii; 1 µg/mL (≈ 2.45 µM) in the assay on Staphylococcus aureus [11]; 4 µg/mL (≈ 9.79 µM) with Proteus mirabilis [12].
With `CC(=O)OCC1=C(C(=O)O)N2C(=O)[C@@H](NC(=O)Cc3cccs3)[C@H]2SC1` [CEPHALOTHIN], the MIC was more than 125 µg/mL in the assay on Klebsiella pneumoniae [1]; more than 125 µg/mL against Serratia marcescens; 0.03 µg/mL (≈ 0.0757 µM) in the assay on Streptococcus pneumoniae; more than 125 µg/mL against Enterobacter cloacae [2]; 2 µg/mL in the assay on Staphylococcus aureus [3]; 16 µg/mL (≈ 40.4 µM) with Klebsiella pneumoniae [4]. Further, the MIC was found to be 1 µg/mL (≈ 2.52 µM) against Proteus mirabilis [5]; 0.06 µg/mL (≈ 0.151 µM) in the assay on Streptococcus pyogenes; 63 µg/mL (≈ 159 µM) against Providencia rettgeri [13]; 32 µg/mL (≈ 80.7 µM) in the assay on Escherichia coli [6]; 16 µg/mL (≈ 40.4 µM) in the assay on Escherichia coli [8]; 32 µg/mL (≈ 80.7 µM) with Enterococcus faecalis. The MIC against Enterobacter cloacae [9] is more than 125 µg/mL; in the assay on Staphylococcus aureus [10] it was 0.06 µg/mL (≈ 0.151 µM); with Morganella morganii, more than 125 µg/mL; against Staphylococcus aureus [11], 0.5 µg/mL (≈ 1.26 µM); in the assay on Proteus mirabilis [12], 8 µg/mL (≈ 20.2 µM).
Turning to `COC(=O)/C=C1\SC2C(NC(=O)Cc3cccs3)C(=O)N2C(C(=O)O)=C1C` (stereo unspecified), the MIC was more than 125 µg/mL in the assay on Klebsiella pneumoniae [1]; more than 125 µg/mL against Serratia marcescens; 0.25 µg/mL (≈ 0.612 µM) in the assay with Streptococcus pneumoniae; more than 125 µg/mL against Enterobacter cloacae [2]; 63 µg/mL in the assay on Staphylococcus aureus [3]; 125 µg/mL (≈ 306 µM) against Klebsiella pneumoniae [4]. For the same compound, the MIC in the assay with Proteus mirabilis [5] turned out to be 16 µg/mL (≈ 39.2 µM); with Streptococcus pyogenes, 2 µg/mL (≈ 4.9 µM); in the assay with Escherichia coli [6], 125 µg/mL (≈ 306 µM); against Providencia rettgeri [7], 63 µg/mL (≈ 154 µM); in the assay on Escherichia coli [8], 63 µg/mL (≈ 154 µM); with Enterococcus faecalis, 2 µg/mL (≈ 4.9 µM). Further, the MIC in the assay with Enterobacter cloacae [9] was more than 125 µg/mL; against Staphylococcus aureus [10] it was 0.13 µg/mL (≈ 0.318 µM); with Morganella morganii, 125 µg/mL (≈ 306 µM); with Staphylococcus aureus [11] it was 2 µg/mL (≈ 4.9 µM); against Proteus mirabilis [12] it was 32 µg/mL (≈ 78.3 µM).
`COC(=O)/C=C1\SC2C(NC(=O)Cc3cccs3)C(=O)N2C(C(=O)O)=C1COC(C)=O` (stereo unspecified): the MIC is 63 µg/mL (≈ 135 µM) in the assay with Klebsiella pneumoniae [1]; more than 125 µg/mL against Serratia marcescens; 0.13 µg/mL (≈ 0.279 µM) against Streptococcus pneumoniae; more than 125 µg/mL against Enterobacter cloacae [2]; 63 µg/mL in the assay with Staphylococcus aureus [3]; more than 125 µg/mL in the assay with Klebsiella pneumoniae [4]. For the same compound, the MIC against Proteus mirabilis [5] was 125 µg/mL (≈ 268 µM); with Streptococcus pyogenes, 0.5 µg/mL (≈ 1.07 µM); with Escherichia coli [6] it was more than 125 µg/mL; with Providencia rettgeri [7], more than 125 µg/mL; with Escherichia coli [8], 125 µg/mL (≈ 268 µM); with Enterococcus faecalis, 4 µg/mL (≈ 8.57 µM). Besides, the MIC is more than 125 µg/mL in the assay with Enterobacter cloacae [9]; 2 µg/mL (≈ 4.29 µM) with Staphylococcus aureus [10]; more than 125 µg/mL against Morganella morganii; 2 µg/mL (≈ 4.29 µM) against Staphylococcus aureus [11]; 125 µg/mL (≈ 268 µM) against Proteus mirabilis [12].
As for `CO/N=C(/C(=O)NC1C(=O)N2C(C(=O)O)=C(C)/C(=C/C(=O)OC)SC12)c1csc(N)n1.O=C(O)C(F)(F)F` (stereo unspecified), the MIC was 32 µg/mL in the assay on Klebsiella pneumoniae [1]; more than 125 µg/mL against Serratia marcescens; 0.016 µg/mL in the assay on Streptococcus pneumoniae; more than 125 µg/mL against Enterobacter cloacae [2]; 125 µg/mL with Staphylococcus aureus [3]; 16 µg/mL in the assay with Klebsiella pneumoniae [4]. The MIC was found to be 2 µg/mL against Proteus mirabilis [5]; 0.016 µg/mL with Streptococcus pyogenes; 2 µg/mL in the assay with Escherichia coli [6]; 32 µg/mL in the assay on Providencia rettgeri [7]; 2 µg/mL against Escherichia coli [8]; 63 µg/mL with Enterococcus faecalis. Besides, the MIC against Enterobacter cloacae [9] was more than 125 µg/mL; with Staphylococcus aureus [10], 2 µg/mL; in the assay with Morganella morganii, more than 125 µg/mL; in the assay on Staphylococcus aureus [11], 4 µg/mL; against Proteus mirabilis [12], 16 µg/mL.
`COC(=O)/C=C1\SC2C(NC(=O)C(O)c3ccccc3)C(=O)N2C(C(=O)O)=C1C` (stereo unspecified): the MIC is more than 125 µg/mL against Klebsiella pneumoniae [1]; more than 125 µg/mL against Serratia marcescens; 0.25 µg/mL (≈ 0.597 µM) in the assay on Streptococcus pneumoniae; more than 125 µg/mL with Enterobacter cloacae [2]; 32 µg/mL in the assay on Staphylococcus aureus [3]; more than 125 µg/mL with Klebsiella pneumoniae [4]. Moreover, the MIC against Proteus mirabilis [5] was 63 µg/mL (≈ 151 µM); against Streptococcus pyogenes, 0.25 µg/mL (≈ 0.597 µM); against Escherichia coli [6], more than 125 µg/mL; in the assay on Providencia rettgeri [7] it was more than 125 µg/mL; against Escherichia coli [8] it was more than 125 µg/mL; against Enterococcus faecalis, 16 µg/mL (≈ 38.2 µM). Also, the minimal inhibitory concentration (MIC) against Enterobacter cloacae [9] is more than 125 µg/mL; against Staphylococcus aureus [10], 0.5 µg/mL (≈ 1.19 µM); in the assay with Morganella morganii it was more than 125 µg/mL; in the assay on Staphylococcus aureus [11] it was more than 125 µg/mL; in the assay on Proteus mirabilis [12], more than 125 µg/mL.
As to `CO/N=C(/C(=O)NC1C(=O)N2C(C(=O)O)=C(C)/C(=C/C(=O)OC)SC12)c1ccco1` (stereo unspecified), the MIC in the assay with Klebsiella pneumoniae [1] was more than 125 µg/mL; against Serratia marcescens it was more than 125 µg/mL; with Streptococcus pneumoniae it was 0.25 µg/mL (≈ 0.574 µM); with Enterobacter cloacae [2], more than 125 µg/mL; in the assay with Staphylococcus aureus [3], 63 µg/mL; against Klebsiella pneumoniae [4], 16 µg/mL (≈ 36.7 µM). Besides, the MIC against Proteus mirabilis [5] was determined as 4 µg/mL (≈ 9.19 µM); with Streptococcus pyogenes, 0.25 µg/mL (≈ 0.574 µM); in the assay on Escherichia coli [6], 63 µg/mL (≈ 145 µM); with Providencia rettgeri [7], 32 µg/mL (≈ 73.5 µM); against Escherichia coli [8] it was 16 µg/mL (≈ 36.7 µM); with Enterococcus faecalis, 32 µg/mL (≈ 73.5 µM). Also, the MIC in the assay on Enterobacter cloacae [9] worked out at 63 µg/mL (≈ 145 µM); against Staphylococcus aureus [10], 2 µg/mL (≈ 4.59 µM); against Morganella morganii it was 63 µg/mL (≈ 145 µM); against Staphylococcus aureus [11] it was 4 µg/mL (≈ 9.19 µM); with Proteus mirabilis [12], 4 µg/mL (≈ 9.19 µM).
